Reference: BindingDB's records for doi:10.1128/AAC.00971-08 (Cnrs-Cpbs/Umr 5236, 2009)

Biological target: Albumin (Homo sapiens, UniProt P02768)
Experiment: Binding affinity to first site on human serum albumin by SPR
Outline: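 SPR on a BIACORE 3000 at 25°C. HSA was amine-coupled to a CM5 chip at 40 µg/ml in 10 mM acetate, pH 5.2. Drug was injected from 400 µM to 0.1 µM in twofold dilutions in PBS with 5% DMSO at 50 µl/min, with 30 s association and 30 s dissociation. Responses were reference-subtracted, read 10 s into the injection and DMSO-corrected. Dose-response curves gave KD or fraction of sites occupied.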

Sequence of Albumin (P02768 whole entry): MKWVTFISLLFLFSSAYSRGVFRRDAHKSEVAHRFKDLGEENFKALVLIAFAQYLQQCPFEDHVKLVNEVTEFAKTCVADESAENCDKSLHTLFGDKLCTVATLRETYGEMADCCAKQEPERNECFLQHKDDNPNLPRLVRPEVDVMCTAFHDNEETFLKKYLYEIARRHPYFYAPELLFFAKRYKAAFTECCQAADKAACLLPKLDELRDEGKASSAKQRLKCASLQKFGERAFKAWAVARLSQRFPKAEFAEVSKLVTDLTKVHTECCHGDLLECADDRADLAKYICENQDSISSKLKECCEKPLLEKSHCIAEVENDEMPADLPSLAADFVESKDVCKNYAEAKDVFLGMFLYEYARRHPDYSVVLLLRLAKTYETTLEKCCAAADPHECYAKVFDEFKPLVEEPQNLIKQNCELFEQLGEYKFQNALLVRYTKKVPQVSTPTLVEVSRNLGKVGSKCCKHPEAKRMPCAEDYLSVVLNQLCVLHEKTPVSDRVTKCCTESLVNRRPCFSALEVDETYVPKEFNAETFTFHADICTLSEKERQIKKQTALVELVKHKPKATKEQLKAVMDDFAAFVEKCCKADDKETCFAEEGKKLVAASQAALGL

SMILES	Kd [µM]
COc1ccc(OC)c(/C=C2\SC(=S)N(C(C(=O)O)c3ccccc3)C2=O)c1 (configuration not stated) [2-[(5Z)-5-[(2,5-dimethoxyphenyl)methylidene]-4-oxo-2-sulfanylidene-3-thiazolidinyl]-2-phenylacetic acid]	12
CN(C)c1ccc(O)c2c1C[C@H]1C[C@H]3[C@H](N(C)C)C(=O)C(C(N)=O)C(=O)[C@@]3(O)C(=O)C1C2=O (some centres not stated) [Klinomycin]	12
